Data from ChEMBL document CHEMBL1799988, “Novel chalcone derivatives as potent Nrf2 activators in mice and human lung epithelial cells” (J Med Chem, 2011).
The source made the active and inactive calls. No cut-off for these calls is given here.

Key:
[1] = biological target: T1, Nuclear factor erythroid 2-related factor 2 (Homo sapiens) (UniProt Q16236); assay: Induction of Nrf2-mediated GCLM gene expression in human BEAS2B cells at 10 uM after 16 hrs by RT-PCR analysis relative to untreated control; format: functional, cell-based
T1 sequence (whole entry): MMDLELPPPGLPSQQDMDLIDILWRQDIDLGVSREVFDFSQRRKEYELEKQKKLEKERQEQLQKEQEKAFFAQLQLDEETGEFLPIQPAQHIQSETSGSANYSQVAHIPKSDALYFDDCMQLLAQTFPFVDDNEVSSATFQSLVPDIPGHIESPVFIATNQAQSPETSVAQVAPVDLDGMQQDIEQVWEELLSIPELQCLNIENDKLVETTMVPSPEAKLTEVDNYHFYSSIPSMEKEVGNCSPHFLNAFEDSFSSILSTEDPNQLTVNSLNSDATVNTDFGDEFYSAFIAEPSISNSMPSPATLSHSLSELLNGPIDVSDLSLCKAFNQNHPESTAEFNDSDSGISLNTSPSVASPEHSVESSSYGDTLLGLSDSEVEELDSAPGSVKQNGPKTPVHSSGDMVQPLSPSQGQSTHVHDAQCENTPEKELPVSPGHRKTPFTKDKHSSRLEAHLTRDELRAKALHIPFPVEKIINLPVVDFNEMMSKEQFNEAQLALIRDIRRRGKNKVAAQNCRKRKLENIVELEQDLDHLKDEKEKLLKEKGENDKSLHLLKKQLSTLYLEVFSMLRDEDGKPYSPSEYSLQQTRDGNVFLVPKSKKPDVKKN
How it was run: (§1)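 Beas-2B cells (DMEM:F12, 10% FBS) plated 24 h, then exposed to 10 µM compound in DMSO (final ≤0.1%) for 16 h; sulforaphane as positive control. Total RNA extracted, reverse transcribed with random hexamers, GCLM and NQO1 mRNA quantified by TaqMan qRT-PCR, fold change vs DMSO. Representative of 3 independent experiments, quadruplicate wells.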

[2] = biological target: T1, Nuclear factor erythroid 2-related factor 2 (Homo sapiens); assay: Induction of Nrf2-mediated NQO1 gene expression in human BEAS2B cells at 10 uM after 16 hrs by RT-PCR analysis relative to untreated control; format: functional, cell-based; how it was run: as §1
[3] = Cytotoxicity against human BEAS2B cells assessed as cell viability after 24 hrs by MTT assay; format: cell-based, BEAS-2B; parameters: concentration or dose not given beside the values; conditions: read-out: Activity
How it was run: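 Beas-2B cells treated with compound or DMSO vehicle (0.1%) for 24 h; MTT (5 mg/ml in serum-free medium) added for the last 4 h, formazan dissolved in DMSO after PBS wash, absorbance read at 570 nm. Viability also checked by trypan blue exclusion.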

[4] = tested on: Mus musculus; assay: Induction of Nrf2-mediated GCLM gene expression in small intestine of C57BL/6 mouse at 50 mg/kg, po administered as single dose measured after 24 hrs by RT-PCR analysis related to control; format: functional
How it was run: (§2)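 Male C57BL/6 mice (7 weeks, AIN 76A diet; n=4) given a single 50 mg/kg oral gavage of compound, sulforaphane, or vehicle (10% DMSO + 10% Cremophor EL + 80% PBS). Small intestine harvested 24 h later; GCLM and NQO1 mRNA measured by TaqMan qRT-PCR with β-actin normalization.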

[5] = tested on: Mus musculus; assay: Induction of Nrf2-mediated NQO1 gene expression in small intestine of C57BL/6 mouse at 50 mg/kg, po administered as single dose measured after 24 hrs by RT-PCR analysis related to control; format: functional; how it was run: as §2

fold change (FC) [1]	fold change (FC) [2]	SMILES	viability at 24 h [3] [%]	Activity [4]	Activity [5]
5.4	4.6	COc1ccc(C(=O)/C=C/c2ccccc2C(F)(F)F)cc1	96	Active	Active
4	3.7	COc1cc(OC)cc(C(=O)/C=C/c2ccccc2C(F)(F)F)c1	87.1	–	–
3.5	2.7	COc1ccc(C(=O)/C=C/c2ccc(C(F)(F)F)cc2)cc1OC	–	–	–
2.3	2.5	COc1ccc(C(=O)/C=C/c2ccccc2)cc1OC	–	–	–
1.8	0.8	COc1ccc(OC)c(C(=O)/C=C/c2cccc(C(F)(F)F)c2)c1	–	–	–
2.9	3.1	COc1cccc(C(=O)/C=C/c2ccc(C(F)(F)F)cc2)c1	–	–	–
4.6	4.3	COc1ccc(C(=O)/C=C/c2ccccc2[N+](=O)[O-])cc1	93.2	–	–
4.1	3.7	COc1cc(C(=O)/C=C/c2ccc(C(F)(F)F)cc2)cc(OC)c1OC	–	–	–
2.3	2.7	COc1ccc(C(=O)/C=C/c2ccccc2[N+](=O)[O-])cc1OC	–	–	–
2.9	3.3	COc1ccc(C(=O)/C=C/c2ccccc2[N+](=O)[O-])c(OC)c1OC	–	–	–
5	5.3	O=C(/C=C/c1ccccc1C(F)(F)F)c1ccccc1	145	Active	Active
0.7	1.8	O=C(/C=C/c1ccccc1)c1ccccc1	–	–	–
4.1	2.9	COc1ccc(C(=O)/C=C/c2cccc(C(F)(F)F)c2)cc1OC	–	–	–
4.1	4	COc1ccc(OC)c(C(=O)/C=C/c2ccc(C(F)(F)F)cc2)c1	91.6	–	–
2.6	2	COc1cc(OC)c(C(=O)/C=C/c2ccccc2[N+](=O)[O-])c(OC)c1	–	–	–
3	2.6	COc1ccc(OC)c(C(=O)/C=C/c2ccccc2)c1	–	–	–
2.5	1.9	COc1cccc(OC)c1C(=O)/C=C/c1ccccc1	–	–	–
4.6	3.5	COc1cccc(C(=O)/C=C/c2cccc(C(F)(F)F)c2)c1	95.3	–	–
2.4	2.4	COc1cc(OC)c(C(=O)/C=C/c2ccc(C(F)(F)F)cc2)c(OC)c1	–	–	–
0.7	0.7	COc1cc(C(=O)/C=C/c2ccccc2)cc(OC)c1OC	–	–	–
2.1	1.6	O=C(/C=C/c1ccccc1[N+](=O)[O-])c1ccccc1	–	–	–
2.4	2.4	COc1ccc(C(=O)/C=C/c2ccccc2)c(OC)c1OC	–	–	–
3.6	3.2	COc1ccccc1C(=O)/C=C/c1ccccc1	–	–	–
3.1	1.8	COc1cc(OC)c(C(=O)/C=C/c2ccccc2)c(OC)c1	–	–	–
1.5	2.4	COc1cccc(C(=O)/C=C/c2ccccc2)c1	–	–	–
3.4	4.1	COc1cc(OC)cc(C(=O)/C=C/c2ccccc2[N+](=O)[O-])c1	90.9	–	–
3.8	3.9	COc1cc(OC)cc(C(=O)/C=C/c2cccc(C(F)(F)F)c2)c1	108	–	–
3.6	3.2	COc1ccc(C(=O)/C=C/c2cccc(C(F)(F)F)c2)c(OC)c1OC	–	–	–
3.5	4.6	COc1ccc(C(=O)/C=C/c2ccc(C(F)(F)F)cc2)cc1	104	–	–

The remaining lines, values behind:

SMILES	fold change (FC) [1]	fold change (FC) [2]	viability at 24 h [3] [%]	Activity [4]	Activity [5]
COc1ccc(C(=O)/C=C/c2cccc(C(F)(F)F)c2)cc1	2.7	2.8	–	–	–
COc1ccc(C(=O)/C=C/c2ccccc2C(F)(F)F)c(OC)c1OC	5.4	4.1	102	Active	Active
COc1ccc(C(=O)/C=C/c2ccccc2[N+](=O)[O-])c(OC)c1	2.7	3.3	–	–	–
COc1ccc(OC)c(C(=O)/C=C/c2ccccc2C(F)(F)F)c1	4.4	2.7	–	–	–
COc1cc(C(=O)/C=C/c2ccccc2C(F)(F)F)cc(OC)c1OC	3	3.1	–	–	–
COc1ccccc1C(=O)/C=C/c1ccc(C(F)(F)F)cc1	4.3	5.4	91	–	–
COc1cccc(OC)c1C(=O)/C=C/c1ccc(C(F)(F)F)cc1	1.4	0.6	–	–	–
COc1ccc(C(=O)/C=C/c2ccc(C(F)(F)F)cc2)c(OC)c1OC	4.1	3.9	100	–	–
O=C(/C=C/c1cccc(C(F)(F)F)c1)c1ccccc1	3.1	2.8	–	–	–
O=C(/C=C/c1ccc(C(F)(F)F)cc1)c1ccccc1	3.1	2.9	–	–	–
COc1cc(OC)c(C(=O)/C=C/c2cccc(C(F)(F)F)c2)c(OC)c1	1.4	0.7	–	–	–
COc1ccc(OC)c(C(=O)/C=C/c2ccccc2[N+](=O)[O-])c1	1.7	0.7	–	–	–
COc1cccc(C(=O)/C=C/c2ccccc2C(F)(F)F)c1	5.6	4.3	96.6	Active	Active
COc1cccc(OC)c1C(=O)/C=C/c1ccccc1[N+](=O)[O-]	4.1	3.7	75.8	–	–
COc1ccccc1C(=O)/C=C/c1ccccc1[N+](=O)[O-]	1.9	1.4	–	–	–
COc1cc(OC)cc(C(=O)/C=C/c2ccccc2)c1	3	2.4	–	–	–
COc1cccc(C(=O)/C=C/c2ccccc2[N+](=O)[O-])c1	2.9	2.7	–	–	–
COc1ccccc1C(=O)/C=C/c1cccc(C(F)(F)F)c1	3.9	2.9	–	–	–
COc1ccc(C(=O)/C=C/c2ccccc2)cc1	1.9	2.8	–	–	–
COc1ccc(C(=O)/C=C/c2cccc(C(F)(F)F)c2)c(OC)c1	4.6	4	–	–	–
COc1ccc(C(=O)/C=C/c2ccccc2)c(OC)c1	2.7	2.8	–	–	–
COc1cccc(OC)c1C(=O)/C=C/c1cccc(C(F)(F)F)c1	1.8	0.6	–	–	–
COc1ccc(C(=O)/C=C/c2ccc(C(F)(F)F)cc2)c(OC)c1	5	4.8	92.6	–	–
COc1ccc(C(=O)/C=C/c2ccccc2C(F)(F)F)cc1OC	4.3	2.7	–	–	–
COc1cc(C(=O)/C=C/c2ccccc2[N+](=O)[O-])cc(OC)c1OC	1.2	0.7	–	–	–
COc1cc(C(=O)/C=C/c2cccc(C(F)(F)F)c2)cc(OC)c1OC	1.7	0.8	–	–	–
